Results published in ChEMBL document CHEMBL3046168, “Soil application of neonicotinoid insecticides for control of insect pests in wine grape vineyards” (2012).
Active and inactive are the calls of the source. The calls are words filed in the database; no cut-off is given here.

Columns and labels:
Popillia japonica [1] = test: Insecticidal activity against Popillia japonica at 500 g/kg WG assessed as reduction in leaf damage measured after 35 days by irrigation injection method (reference value: 50.97 +/- 7.2 %); assay type: functional; parameters: scale not given: the % may be the effect or the level left
Popillia japonica [2] = test: Insecticidal activity against Popillia japonica at 500 g/kg WG assessed as moribund behaviour measured after 10 to 19 days by irrigation injection method; assay type: functional, organism-based
Popillia japonica [3] = test: Insecticidal activity against Popillia japonica assessed as reduction in leaf damage measured up to 63 days post treatment by laboratory bioassay; assay type: functional, organism-based
In short: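 Leaves were taken from vines treated by irrigation injection (6 June and 6 July 2007). Four uninjured leaves per treatment plot were offered to Japanese beetles in the laboratory. Leaf area removed (cm²) was measured weekly, from 4 days before the second injection to […] after it.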

Paralobesia [4] = test: Insecticidal activity against Paralobesia viteana infested grapevine assessed as reduction in clusters infested with moth by early-season irrigation injection method (reference value: 34.3 +/- 4.4 %); assay type: functional; parameters: scale not given: the % may be the effect or the level left
Popillia japonica [5] = test: Insecticidal activity against Popillia japonica at 500 g/kg WG assessed as moribund behaviour measured after 3 days by irrigation injection method; assay type: functional, organism-based
Popillia japonica [6] = test: Insecticidal activity against Popillia japonica at 500 g/kg WG assessed as moribund behaviour measured after 24 to 56 days by irrigation injection method; assay type: functional, organism-based
Paralobesia [7] = test: Insecticidal activity against Paralobesia viteana infested grapevine assessed as reduction in clusters infested with moth by mid-season irrigation injection method (reference value: 11 +/- 1.9 %); assay type: functional; parameters: scale not given: the % may be the effect or the level left
Popillia japonica [8] = test: Insecticidal activity against Popillia japonica at 552 g/kg SC assessed as moribund behaviour measured after 3 days by irrigation injection method; assay type: functional, organism-based
Popillia japonica [9] = test: Insecticidal activity against Popillia japonica at 552 g/kg SC measured after 24 days by irrigation injection method; assay type: functional, organism-based
In short: (§1)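 Insecticide was injected into the drip irrigation on 6 June and 6 July 2007, in seven-vine rows. Japanese beetles were counted on vines in the field at intervals after treatment. Total beetles per row were log(x+1) transformed and analysed by ANOVA with […] post hoc tests.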

Popillia japonica [10] = test: Insecticidal activity against Popillia japonica at 552 g/kg SC assessed as moribund behaviour measured after 24 to 56 days by irrigation injection method; assay type: functional, organism-based
Popillia japonica [11] = test: Insecticidal activity against Popillia japonica at 552 g/kg SC measured after 14 days by irrigation injection method; assay type: functional, organism-based; in short: as §1
Popillia japonica [12] = test: Insecticidal activity against Popillia japonica at 552 g/kg SC measured after 1 to 24 days by irrigation injection method; assay type: functional, organism-based; in short: as §1
Popillia japonica [13] = test: Insecticidal activity against Popillia japonica at 552 g/kg SC assessed as moribund behaviour measured after 10 to 19 days by irrigation injection method; assay type: functional, organism-based
Popillia japonica [14] = test: Insecticidal activity against Popillia japonica at 552 g/kg SC assessed as reduction in leaf damage measured after 35 days by irrigation injection method (reference value: 50.97 +/- 7.2 %); assay type: functional; parameters: scale not given: the % may be the effect or the level left
Popillia japonica [15] = test: Insecticidal activity against Popillia japonica at 240 g/kg SC assessed as moribund behaviour measured after 24 to 56 days by irrigation injection method; assay type: functional, organism-based
Popillia japonica [16] = test: Insecticidal activity against Popillia japonica at 240 g/kg SC assessed as reduction in leaf damage measured after 35 days by irrigation injection method (reference value: 50.97 +/- 7.2 %); assay type: functional; parameters: scale not given: the % may be the effect or the level left
Popillia japonica [17] = test: Insecticidal activity against Popillia japonica at 240 g/kg SC assessed as moribund behaviour measured after 10 to 19 days by irrigation injection method; assay type: functional, organism-based
Popillia japonica [18] = test: Insecticidal activity against Popillia japonica at 240 g/kg SC assessed as moribund behaviour measured after 3 days by irrigation injection method; assay type: functional, organism-based
Popillia japonica [19] = test: Insecticidal activity against Popillia japonica at 240 g/kg SC measured after 1 to 24 days by irrigation injection method; assay type: functional, organism-based; in short: as §1

Compound | Activity (Popillia japonica [1]) | Activity (Popillia japonica [2]) | Activity (Popillia japonica [3]) | Activity (Paralobesia [4]) | Activity (Popillia japonica [5]) | Activity (Popillia japonica [6]) | Activity (Paralobesia [7]) | Activity (Popillia japonica [8]) | Activity (Popillia japonica [9]) | Activity (Popillia japonica [10]) | Activity (Popillia japonica [11]) | Activity (Popillia japonica [12]) | Activity (Popillia japonica [13]) | Activity (Popillia japonica [14]) | Activity (Popillia japonica [15]) | Activity (Popillia japonica [16]) | Activity (Popillia japonica [17]) | Activity (Popillia japonica [18]) | Activity (Popillia japonica [19])
CN/C(=N\[N+](=O)[O-])NCc1cnc(Cl)s1 [CLOTHIANIDINE] | 48.3% | inactive | inactive | 31.7% | inactive | inactive | 6% |  |  |  |  |  |  |  |  |  |  |  | 
O=[N+]([O-])/N=C1\NCCN1Cc1ccc(Cl)nc1 [IMIDACLOPRID] |  |  | Active | 11.8% |  |  | 1% | Active | Active | Active | Active | Active | Active | 4.43% |  |  |  |  | 
CN1COCN(Cc2cnc(Cl)s2)/C1=N\[N+](=O)[O-] [THIAMETHOXAM] |  |  | Active | 25.3% |  |  | 7% |  |  |  |  |  |  |  | inactive | 27.67% | inactive | inactive | inactive
